Molecules are shown by their SMILES. Active and inactive are the calls of the source. No cut-off for these calls is given here.

Results on one compound are retold here after ChEMBL document CHEMBL3865787, “Combinatorial synthesis, in silico, molecular and biochemical studies of tetrazole-derived organic selenides with increased selectivity against hepatocellular carcinoma” (Eur J Med Chem, 2016).

Data set [1] in a line: Antioxidant activity assessed as DPPH radical scavenging activity at 1 uM after 30 mins in absence of light by spectrophotometric analysis. Format: functional. The essentials: (§1)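 Compounds were dissolved in methanol at 1 µM, and 200 µL was added to 0.4 mL of 0.1 mM DPPH in methanol. Mixtures stood 30 min in the dark and were read at 517 nm against a blank (no DPPH). The negative control used methanol in place of compound. I% = (Ablank − Asample)/Ablank × 100. Ascorbic acid was the reference. Means of 3 replicates.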

A short description of data set [2]: Therapeutic index, ratio of IC50 for human WI38 cells to IC50 for human HepG2 cells. The settings on record: WI38 cells and HepG2 cells, read-out: Ratio IC50. It is filed as cell-based. The essentials: (§2)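 Cells were grown in DMEM with 10% calf serum and seeded at 50,000 cells/mL. They grew 2 days at 37 °C, 10% CO2, then took serial compound dilutions for 48 h. MTT (final 0.5 mg/mL) ran 2 h; formazan was washed, dissolved in DMSO and read at 590 nm. IC50 was taken from dose-response curves as the mean of two parallel experiments. 5-FU was the positive control. TI = IC50 WI-38/IC50 HepG2.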

Data set [3] is described as follows: Antioxidant activity assessed as DPPH radical scavenging activity at 1 uM after 30 mins in absence of light by spectrophotometric analysis relative to ascorbic acid. Format: functional. The essentials:
as §1

The nature of data set [4]: Cytotoxicity against human HepG2 cells assessed as reduction in cell viability after 48 hrs by MTT assay. Format: functional, cell-based. As to conditions: HepG2, 48 h. In a few lines: as §2
A short description of data set [5]: Downregulation of Ki67 expression in human HepG2 cells at IC50 after 48 hrs by ELISA. Format: functional, cell-based. The essentials:
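They were detached with trypsin and lysed by four rounds of ultrasonication before Ki-67 measurement. Comparison was with untreated cells; mean ± SD, ANOVA with LSD/Dunnett post hoc.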

Data set [6] in a line: Upregulation of caspase-8 expression in human HepG2 cells at IC50 after 48 hrs by ELISA. Format: functional, cell-based. In a few lines:
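Cells were trypsinized and lysed by liquid-nitrogen freeze–thaw. Lysates were incubated with HRP-conjugated anti-caspase-8 antibody for 30 min at 37 °C, with ELISA read-out at 450 nm. Levels were compared against untreated cells; mean ± SD, ANOVA with LSD/Dunnett post hoc.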

Data set [7] can be described thus: Glutathione peroxidase-like activity assessed as decrease in H2O2 reduction at 41 uM preincubated with compound followed by H2O2 addition after 3 mins by spectrophotometry based NADPH-reductase coupled assay. The essentials: (§3)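 Buffer: 50 mM phosphate with 0.1% Triton X-100, plus NADPH reagent (24 µmol glutathione, 12 U glutathione reductase, 4.8 µmol NADPH). Compound was at 41 µM and the reaction was started with 0.8 mM H2O2. A340 was followed for 3 min, giving ΔA/min. Rates were corrected for background H2O2/GSH reaction, and for compound absorbance where colored. Ebselen (41 µM) served as reference.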

Data set [8] is described as follows: Downregulation of Bcl2 expression in human HepG2 cells at IC50 after 48 hrs by ELISA. It is filed as functional, cell-based. In a few lines: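 For ELISA, lysates had biotin conjugate 2 h at 25 °C, then streptavidin-HRP 1 h at 25 °C, read at 450 nm. Comparison was with untreated cells; mean ± SD, ANOVA with LSD/Dunnett post hoc.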
The nature of data set [9]: Cytotoxicity against human MCF7 cells assessed as reduction in cell viability after 48 hrs by MTT assay. It is filed as functional, cell-based. The settings on record: MCF7, 48 h. The essentials: as §2
Data set [10] in a line: Glutathione peroxidase-like activity assessed as decrease in H2O2 reduction at 41 uM preincubated with compound followed by H2O2 addition after 3 mins by spectrophotometry based NADPH-reductase coupled assay relative to ebselen. The essentials: as §3
Data set [11] can be described thus: Cytotoxicity against human WI38 cells assessed as reduction in cell viability after 48 hrs by MTT assay. It is filed as toxicity, cell-based, WI-38. In a few lines: as §2
Data set [12] is described as follows: Pro-oxidant activity as bleomycin-Fe2+ induced calf thymus DNA damage measured as absorbance at 2 mM after 1 hr by thiobarbituric acid-based assay. Set-up: unit not given here. It is filed as ADME. As to conditions: cattle, 2000 µM. In a few lines:
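The mix held calf thymus DNA 0.5 mg/mL, bleomycin sulfate 0.05 mg/mL, MgCl2 5 mM, FeCl3 50 mM and sample 2 mM. Ascorbic acid was the positive control. Capped tubes were heated at 80 °C for 30 min, ice-cooled, shaken and centrifuged. DNA damage was read as the increase in absorbance at 532 nm. Means of 3 replicates.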

Consider `CC1=C([Se]c2ccc(NC(c3ccc(C)cc3)c3nnnn3C(C)(C)C)cc2)C(=O)c2ccccc2C1=O` (configuration not stated), for which the Activity in data set [1] turned out to be 93%; in data set [12], 90. Further, the selectivity ratio in [2] worked out at 0.8. The fold change (FC) is 1 in data set [3] and below 5 in data set [10]. Also, the IC50 in data set [4] was 47 µM; in data set [9], at least 100 µM. Besides, the result in data set [5], in [6], in data set [7] and in data set [8] was Active. Besides, the IC50 at 48 h in data set [11] stood at 36 µM.
